Compounds with a hit are over-represented: about 1.3% of the library has one in this group of screens.
PLCg1 inh = PLC-gamma1 enzyme inhibitors, primary screen, biochemical, fluorescence, purified enzyme. 1-phosphatidylinositol 4,5-bisphosphate phosphodiesterase gamma-1 (Homo sapiens), P19174. fluorogenic substrate. inhibition, % at 12.2 µM. actives 0.84% (n = 370,000). AID 720700, 2013; in the data active means inhibition above about 9.5%
Arrestin-AP2 inh = inhibitors of beta-arrestin/AP2 binding, primary screen, biochemical, GPCR trafficking, flow cytometry. FITC-arrestin peptide / GST-AP2 beads; AP2 beta2 appendage carries R879A mutation. inhibition, % at 10 µM. actives 0.31% (n = 340,000);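 active means inhibition above a set limit, near 3 SD of compounds lacking own fluorescence, cut at about 54% in these data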
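System: GST-AP2 R879A glutathione beads | Also added: FITC-arrestin peptide, 50 nM | Times: 12 min plus 1 h, RT | Signal: Bead flow cytometry, FITC channel | Buffer or medium: PBS with 0.05% Tween 20 and 0.1% BSA | Read-out basis: Percent drop in bead-associated FITC signal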
PLCb3 inh = human PLC-beta3 inhibitors, primary screen, biochemical, fluorescence; actives 0.18% (n = 370,000); inhibition, % at 12.2 µM; Purified PLC-beta3, fluorogenic substrate; in the data active means inhibition above about 11%
NTR1 ag = agonists of human NTR1, primary screen, imaging, U2OS cells, beta-arrestin-GFP, high content; actives 0.17% (n = 330,000); Neurotensin receptor type 1 (Homo sapiens), P30989; AID 493036, 2011; activation, % at 20 µM; NTR1-U2OS beta-arrestin-GFP spot imaging, agonist mode;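 active means activation at or above 40% of the spot to cytoplasm intensity ratio, with at least 20 cells analyzed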
NTR1 ag conf = NTR1 agonists, single-dose retest, confirmation, imaging, U2OS cells, beta-arrestin-GFP, single concentration; AID 504550, 2011; actives 38% (n = 480); activation, % at 20 µM; NTR1-U2OS beta-arrestin-GFP translocation imaging; shares compounds with NTR1 ag;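 active means mean activation at 20 µM of at least 40%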
Of the large screens only hits and unclear results are named; the others gave an inactive call (follow-up assays come after a bar, where shown).

Oc1ccc(C[C@@H]2CNC(=S)N2CCCCC2CCCCC2)cc1	NTR1 ag 44.0 | NTR1 ag conf inactive
CCOC(=O)[C@]12CCCC=C1N(CCCOC)C(=O)[C@@H]2CC(=O)NCCCN1CCCC1=O	none (no result: Arrestin-AP2 inh, NTR1 ag)
O=C1NC[C@@H](Cc2ccc(O)cc2)N(CCCCC2CCCCC2)C1=O	none (no result: Arrestin-AP2 inh, NTR1 ag)
Oc1ccccc1C1=NCCNC(C(F)(F)F)=C1	none
CCOc1ccc(-c2nc(CSCC(=O)NC3CC3)c(C)o2)cc1	none (no result: PLCg1 inh, PLCb3 inh)
O=C1CC(N(CCc2ccccc2)C(=S)Nc2ccccc2)C(=O)N1c1ccc(Br)cc1 (stereo not drawn)	NTR1 ag 60.2 | NTR1 ag conf inactive
CCOc1ccc(C(=O)Nc2nnc(NC(=S)Nc3ccccc3)s2)cc1	NTR1 ag 60.7 | NTR1 ag conf 45.7
CN(C)S(=O)(=O)c1ccc(NC(=O)c2c(F)cccc2Cl)cc1	NTR1 ag 49.3 | NTR1 ag conf inactive
Cc1ccc(NC(=O)Nc2cccc(C)n2)c(C)c1	none
COc1ccc(S(=O)(=O)N2CCN(CCOc3ccccc3Cl)CC2)cc1OC	none
CC(C)Cn1c2c(c(O)c(C(=O)Nn3c(Cc4ccccc4)nc4ccccc4c3=O)c1=O)CCCC2	none
CCN1CCN(CCCNC(=O)c2ccc(/C=C3/Sc4ccccc4N(Cc4ccccc4F)C3=O)cc2)CC1	NTR1 ag 41.1 | NTR1 ag conf inactive
Oc1ccc(-c2cc(-c3ccc(O)cc3)nc(-c3ccccc3)n2)cc1	NTR1 ag 52.5 | NTR1 ag conf 57.3
Cc1ccc2nc(-c3ccc(NC(=O)CSc4nnc(Cc5cccs5)n4C)cc3)sc2c1	none (no result: Arrestin-AP2 inh, NTR1 ag)
O=C(NNc1cccc(Cl)n1)c1ccc(Cl)cc1Cl	none
COCCNC(=S)N(C)[C@H]1C[C@H]2c3[nH]c4c(-c5ccc6c(c5)OCO6)cccc4c3CCN2C(=O)[C@H]1[C@H](C)O	none (no result: Arrestin-AP2 inh, NTR1 ag)
CCN1CCN(CCNC(=O)c2ccc(/C=C3/Sc4ccccc4N(Cc4ccccc4C)C3=O)cc2)CC1	none (no result: NTR1 ag)
CC1(C)CC(=O)C(=Cc2cn(-c3ccccc3)nc2-c2ccccc2)C(=O)C1	NTR1 ag 71.1 | NTR1 ag conf 65.4
COc1ccc(O)c(-c2cc(-c3cccc(Br)c3)n[nH]2)c1	NTR1 ag 54.8 | NTR1 ag conf inactive
COc1cc(NC(=O)c2ccccc2)c(C)cc1NC(=O)CSc1nnc(-c2ccco2)n1Cc1ccco1	none (no result: Arrestin-AP2 inh, NTR1 ag)
Cn1c(C(=O)NCCCN2CCN(c3ccccc3F)CC2)cc2c(=O)[nH]c3ccccc3c21	none
Cc1c(CN2CCC(CO)(CCOc3ccccc3)CC2)[nH]c2c(Cl)cccc12	NTR1 ag 66.8 | NTR1 ag conf inactive
CSc1nnc(NC(=O)C23CC4CC(CC(C4)C2)C3)s1	NTR1 ag 51.5 | NTR1 ag conf 53.2
COC(=O)[C@]12C[C@H](CC(=O)NCc3ccc(OC)c(OC)c3)C(=O)N(CCc3ccc(OC)c(OC)c3)C1=C[C@H](C(C)(C)C)O[C@@H]2C	none (no result: Arrestin-AP2 inh, NTR1 ag)
COc1ccccc1-c1nnc(SCC#CCOC(=O)c2ccc(F)cc2)o1	none (no result: Arrestin-AP2 inh, NTR1 ag)
Cc1ccc(C(=O)Nc2nnc(NC(=S)Nc3ccccc3)s2)cc1	NTR1 ag 72.9 | NTR1 ag conf 57.6
CCOC(=O)C(Cc1ccccc1)NC(=O)CCc1c(C)nc2ncnn2c1C (stereo not drawn)	none
COc1ccc(NC2=C(Cl)C(=O)N(CCc3ccccc3)C2=O)cc1	none
CCOC(=O)/C(=C\c1cccc(O)c1)c1nc2sc(C)c(C)c2c(=O)[nH]1	NTR1 ag 42.9 | NTR1 ag conf 50.6
CC1=NOC(=O)/C1=C\c1ccc(-c2ccc(Cl)cc2Cl)o1	NTR1 ag 80.0 | NTR1 ag conf inactive
COc1ccc(NC(=S)N(CCN2CCOCC2)C2CCN(C(C)=O)CC2)cc1Cl	none
N=c1c(C(=O)NCc2ccc(F)cc2)cc2c(=O)n3ccccc3nc2n1Cc1ccco1	NTR1 ag 41.3 | NTR1 ag conf inactive
CO/N=C(\c1nonc1N)N1CCN(c2ccc(Cl)cc2[N+](=O)[O-])CC1	NTR1 ag 57.6 | NTR1 ag conf inactive
O[C@H](COc1cccc(Br)c1)CN1CCC(C(O)(c2ccccc2)c2ccccc2)CC1	none (no result: Arrestin-AP2 inh, NTR1 ag)
O=c1c2ccccc2c(C=Nc2ccc(O)cc2)c(O)n1Cc1ccccc1	none | NTR1 ag conf inactive
COC(=O)[C@H]1C[C@@]2(C3C=CC=C3)c3ccccc3N[C@H]2N1	none (no result: Arrestin-AP2 inh, NTR1 ag)
COc1ccc(Cn2c(C3CCCCC3)nc3c(c(=O)c4ccccc4n3C)c2=O)cc1	NTR1 ag 43.3 (no result: PLCg1 inh, Arrestin-AP2 inh, PLCb3 inh) | NTR1 ag conf inactive
COc1ccc(-n2c(SCC(=O)NN=Cc3c(O)ccc4ccccc34)nnc2-c2ccc(C(C)(C)C)cc2)cc1	none (no result: Arrestin-AP2 inh, NTR1 ag)
O=C(NNc1ccc([N+](=O)[O-])cc1[N+](=O)[O-])c1ccco1	none (no result: PLCg1 inh, PLCb3 inh)
CCOC(=O)c1ccc(NC(=O)C2CCCN(S(=O)(=O)c3ccc(F)cc3)C2)cc1 (stereo not drawn)	NTR1 ag 53.4 | NTR1 ag conf inactive
FC(F)(F)c1nc(-c2cccs2)ncc1-c1nnnn1-c1ccc(Cl)cc1	NTR1 ag 56.8 | NTR1 ag conf inactive
COc1ccc(Cn2c(O)c(C=Nc3ccc(O)cc3)c3ccccc3c2=O)cc1	none
CC1=NNC(=O)/C1=C\c1cn(-c2ccccc2)nc1-c1ccc(Cl)cc1	NTR1 ag 101.2 | NTR1 ag conf 78.1
O=C(Nc1ccccc1)c1cccc(NC(=O)c2ccco2)c1	none
COc1ccc(CCNC(=O)c2cc3c(=O)n4cccc(C)c4nc3n(Cc3ccco3)c2=N)cc1OC	NTR1 ag 41.5 | NTR1 ag conf inactive
c1ccc(CN2CCC(Nc3nc(-c4ccccc4)nc4ccccc34)CC2)cc1	NTR1 ag 42.0 | NTR1 ag conf 41.7
CC(C)S(=O)(=O)c1csc(NC(=O)Nc2cccc([N+](=O)[O-])c2)c1Cl	NTR1 ag 50.4 | NTR1 ag conf inactive
COC(=O)[C@]12CCCCC=C1N(Cc1ccc(OC)cc1)C(=O)[C@@H]2CC(=O)NCCC(C)C	none (no result: Arrestin-AP2 inh, NTR1 ag)
Cc1ccccc1-n1c(=O)[nH]c(=O)c2c(N)c(C(=O)c3ccc(Cl)cc3)sc21	NTR1 ag 40.2 | NTR1 ag conf inactive
COc1ccc(Nc2nc(N)c([N+](=O)[O-])c(NC3CCCCC3)n2)cc1	NTR1 ag 45.9 | NTR1 ag conf inactive
O=C1c2cccn2CC2Cc3ccccc3N12 (stereo not drawn)	none (no result: Arrestin-AP2 inh, NTR1 ag)
Cc1ccccc1N1CCN(CCCN2C(=O)CC(=C(c3ccccc3)c3ccccc3)C2=O)CC1	none
CCCCCC[C@@H](CCCc1ccccc1OC)CN(CCCC)S(C)(=O)=O	none (no result: Arrestin-AP2 inh, NTR1 ag)
CS(=O)(=O)N1CCN(C(=O)c2ccncc2)CC1	none
O=C(NCCN1CCOCC1)c1cccs1	none

High-throughput results: PubChem BioAssay, several laboratories
